Activity calls are given as the source filed them. The rule behind the calls is not given here.
Key:
Mus musculus [1] = assay: Toxicity in C57BL/6J mouse assessed as pathological changes in heart at 5 mg/kg, po for 3 weeks; format: organism-based; parameters: dose 5 mg/kg, route oral; settings: in vivo, 504 h
In short: (§1)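 Mice were dosed orally at 5 mg/kg for 3 weeks, with saline-treated controls. Major organs were examined for pathological changes, and a complete blood count was done.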

[2] = molecular target: BDNF/NT-3 growth factors receptor (Rattus norvegicus) (UniProt Q63604); assay: Agonist activity at TrkB in E17 rat primary rat cortical neurons assessed as AKT phosphorylation at Ser 473 after 15 mins by titration assay; format: functional
In short: (§2)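 Primary cortical neurons were incubated with graded concentrations, starting at 10 nM, for 15 min. Phospho-Akt Ser473 was measured by sandwich ELISA on 20 µg of lysate. Data come from 2 replicated experiment sets, given as mean ± SEM. Comparisons used one-way ANOVA against control and Student's t-test between compounds.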

Mus musculus [3] = assay: Agonist activity at TrkB in C57BL/6J mouse brain lysate assessed as TrkB phosphorylation at Y817 at 5 mg/kg, po administered for 21 days by immunoblotting; format: functional, organism-based; parameters: dose 5 mg/kg
In short: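 Adult male C57BL/6J mice, 8 per group, dosed orally by gavage once daily for 21 days; saline was the vehicle. Brain lysates were immunoblotted with anti-p-TrkA 794 and anti-p-TrkB 817.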

Mus musculus [4] = assay: Toxicity in C57BL/6J mouse assessed as pathological changes in brain cortex at 5 mg/kg, po for 3 weeks; format: organism-based; parameters: dose 5 mg/kg, route oral; settings: in vivo, 504 h; in short: as §1
[5] = molecular target: BDNF/NT-3 growth factors receptor (Rattus norvegicus) (UniProt Q63604); assay: Agonist activity at TrkB in E17 rat primary cortical neurons assessed as MAPK phosphorylation at 500 nM by ELISA; settings: Cerebral cortex neuron
HEK293 [6] = assay: Cytotoxicity against human HEK293 cells assessed as inhibition of cell proliferation at up to 50 uM by MTT assay; format: cell-based
Mus musculus [7] = assay: Toxicity in C57BL/6J mouse assessed as pathological changes in spleen at 5 mg/kg, po for 3 weeks; format: organism-based; parameters: dose 5 mg/kg, route oral; settings: in vivo, 504 h; in short: as §1
[8] = molecular target: BDNF/NT-3 growth factors receptor (Rattus norvegicus) (UniProt Q63604); assay: Agonist activity at TrkB in E17 rat primary cortical neurons at 500 nM after 5 mins by immunoblotting; format: functional, cell-based; settings: Cerebral cortex neuron
In short: (§3)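 Rat primary cortical neurons were exposed to 500 nM compound for various times between 5 and 180 min. Lysates were immunoblotted for TrkB, Akt and MAPK phosphorylation.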

[9] = molecular target: BDNF/NT-3 growth factors receptor (Rattus norvegicus) (UniProt Q63604); assay: Agonist activity at TrkB in E17 rat primary cortical neurons assessed as AKT phosphorylation at S473 at 500 nM by ELISA; settings: Cerebral cortex neuron
Mus musculus [10] = assay: Antidepressant activity in TrkB F616A knock in mouse assessed as reduction of immobility time at 5 mg/kg, po administered for 21 days by forced swim test assay in presence of TrkB F616A inhibitor 1NMPP1; format: functional, organism-based; parameters: dose 5 mg/kg
Mus musculus [11] = assay: Toxicity in C57BL/6J mouse assessed as pathological changes in kidney at 5 mg/kg, po for 3 weeks; format: organism-based; parameters: dose 5 mg/kg, route oral; settings: in vivo, 504 h; in short: as §1
[12] = molecular target: BDNF/NT-3 growth factors receptor (Rattus norvegicus) (UniProt Q63604); assay: Agonist activity at TrkB in E17 rat primary cortical neurons at 500 nM after 10 mins by immunoblotting; format: functional, cell-based; settings: Cerebral cortex neuron; in short: as §3
[13] = molecular target: BDNF/NT-3 growth factors receptor (Rattus norvegicus) (UniProt Q63604); assay: Agonist activity at TrkB in E17 rat primary cortical neurons at 500 nM after 30 to 180 mins by immunoblotting; format: functional, cell-based; settings: Cerebral cortex neuron; in short: as §3
Mus musculus [14] = assay: Agonist activity at TrkB in C57BL/6J mouse brain assessed as TrkB 706 phosphorylation at 1 mg/kg, po at 1 hr by immunoblotting; format: functional, organism-based; parameters: dose 1 mg/kg
In short: (§4)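 C57BL/6J mice got a single oral dose of 1 mg/kg. Brains were collected at several time points, about 1 to 16 h after dosing. Lysates were immunoblotted for TrkB phosphorylation and for downstream Akt and MAPK phosphorylation.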

Mus musculus [15] = assay: Agonist activity at TrkB in C57BL/6J mouse brain assessed as MAPK phosphorylation at 1 mg/kg, po after 1 to 16 hrs by immunoblotting; format: functional, organism-based; parameters: dose 1 mg/kg; in short: as §4
[16] = molecular target: BDNF/NT-3 growth factors receptor (Rattus norvegicus) (UniProt Q63604); assay: Agonist activity at TrkB in E16 rat embryonic cortical neurons assessed as inhibition of glutamate-induced caspase 3 activation at 10 nM after 30 mins followed by 16 hrs of 50 uM glutamate-challenge by ELISA; format: functional
In short: (§5)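 Cortical neurons from E16 rat embryos were pretreated with the indicated compound concentrations for 30 min. They were then challenged with 50 µM glutamate for 16 h. Active caspase-3 in the lysates was measured by ELISA.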

[17] = molecular target: BDNF/NT-3 growth factors receptor (Rattus norvegicus) (UniProt Q63604); assay: Agonist activity at TrkB in E17 rat primary rat cortical neurons assessed as AKT phosphorylation at Ser 473 at 10 to 50 nM after 15 mins by titration assay; format: functional; in short: as §2
Mus musculus [18] = assay: Induction of neurogenesis in C57BL/6J mouse hippocampus dentate gyrus assessed as progenitor cell proliferation at 5 mg/kg, po administered for 21 days by DAPI and BrdU staining based fluorescence microscopy; format: functional, organism-based; parameters: dose 5 mg/kg
In short: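 Adult male C57BL/6J mice were gavaged at 5 mg/kg for 21 days and then given BrdU at 50 mg/kg i.p. Mice were perfused with 4% paraformaldehyde 2 h later. Paraffin sections had citrate antigen retrieval and 2 N HCl treatment, then were stained with anti-BrdU-FITC at 4 °C for 16 h and with DAPI. BrdU-positive cells in the dentate gyrus were counted by fluorescence microscopy.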

HEK293 [19] = assay: Cytotoxicity against human HEK293 cells assessed as cell death at 50 to 50000 nM after 24 hrs by LDH assay; format: cell-based; settings: hek293, 24 h, 50 µM
Mus musculus [20] = assay: Toxicity in C57BL/6J mouse assessed as pathological changes in hippocampus at 5 mg/kg, po for 3 weeks; format: organism-based; parameters: dose 5 mg/kg, route oral; settings: in vivo, 504 h; in short: as §1
Mus musculus [21] = assay: Toxicity in C57BL/6J mouse assessed as pathological changes in testis at 5 mg/kg, po for 3 weeks; format: organism-based; parameters: dose 5 mg/kg, route oral; settings: in vivo, 504 h; in short: as §1
Mus musculus [22] = assay: Agonist activity at TrkB in C57BL/6J mouse brain assessed as TrkB 706 phosphorylation at 1 mg/kg, po after 4 hrs by immunoblotting; format: functional, organism-based; parameters: dose 1 mg/kg; in short: as §4
[23] = molecular target: BDNF/NT-3 growth factors receptor (Rattus norvegicus) (UniProt Q63604); assay: Agonist activity at TrkB in E17 rat primary rat cortical neurons assessed as AKT phosphorylation at Ser 473 at 10 nM after 15 mins by titration assay; format: functional; in short: as §2
[24] = molecular target: BDNF/NT-3 growth factors receptor (Rattus norvegicus) (UniProt Q63604); assay: Agonist activity at TrkB in E17 rat primary rat cortical neurons assessed as AKT phosphorylation at Ser 473 at 100 nM after 15 mins by titration assay; format: functional; in short: as §2
[25] = molecular target: BDNF/NT-3 growth factors receptor (Rattus norvegicus) (UniProt Q63604); assay: Agonist activity at TrkB in E16 rat embryonic cortical neurons assessed as inhibition of glutamate-induced caspase 3 activation at 50 to 500 nM after 30 mins followed by 16 hrs of 50 uM glutamate-challenge by ELISA; format: functional; in short: as §5
Mus musculus [26] = assay: Antidepressant activity in C57BL/6J mouse assessed as decrease in immobility at 5 mg/kg, po administered for 21 days measured last 4 mins of total 6 mins observation time by forced swim test; format: functional, organism-based; parameters: dose 5 mg/kg
In short: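 Male C57BL/6J mice, 2–3 months old, were gavaged with saline or compound at 5 mg/kg for 21 days. Mice were acclimated to the test room for 2 days. There was no pre-swim. Each mouse swam for 6 min in a 16 cm cylinder of water 14 cm deep at 24 °C. Immobility was scored blind over the last 4 min; mean ± SEM, ANOVA.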

[27] = molecular target: BDNF/NT-3 growth factors receptor (Rattus norvegicus) (UniProt Q63604); assay: Agonist activity at TrkB in E17 rat primary rat cortical neurons assessed as AKT phosphorylation at Ser 473 at 500 nM after 15 mins by ELISA; format: functional

Sequence of BDNF/NT-3 growth factors receptor (Rattus norvegicus) (Q63604 whole entry): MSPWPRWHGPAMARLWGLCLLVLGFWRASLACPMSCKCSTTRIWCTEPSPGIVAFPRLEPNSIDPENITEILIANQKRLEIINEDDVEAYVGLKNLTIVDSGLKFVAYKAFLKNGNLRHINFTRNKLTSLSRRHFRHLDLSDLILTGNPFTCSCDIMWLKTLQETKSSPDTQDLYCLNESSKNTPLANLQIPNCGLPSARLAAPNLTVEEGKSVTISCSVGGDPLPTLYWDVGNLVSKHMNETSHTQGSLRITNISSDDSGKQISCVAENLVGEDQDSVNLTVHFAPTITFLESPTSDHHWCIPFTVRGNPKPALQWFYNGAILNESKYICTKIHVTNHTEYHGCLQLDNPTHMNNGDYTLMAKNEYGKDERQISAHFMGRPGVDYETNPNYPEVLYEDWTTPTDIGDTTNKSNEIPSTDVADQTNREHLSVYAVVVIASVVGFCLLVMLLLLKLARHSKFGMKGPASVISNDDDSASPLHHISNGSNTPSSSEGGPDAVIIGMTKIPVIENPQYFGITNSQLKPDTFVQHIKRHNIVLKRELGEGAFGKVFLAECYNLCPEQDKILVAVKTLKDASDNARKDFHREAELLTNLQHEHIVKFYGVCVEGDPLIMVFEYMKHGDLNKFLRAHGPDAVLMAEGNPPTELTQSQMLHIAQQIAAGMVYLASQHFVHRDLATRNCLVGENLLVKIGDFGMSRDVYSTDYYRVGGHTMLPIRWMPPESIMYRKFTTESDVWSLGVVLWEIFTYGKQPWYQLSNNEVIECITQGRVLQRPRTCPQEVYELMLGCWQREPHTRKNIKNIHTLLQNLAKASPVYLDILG

Activity [2]: Dose-dependent effect | Activity [5]: Active | Activity [8]: Active | Activity [9]: Active | Activity [12]: Active | Activity [13]: inactive | inhibition [16]: Active | Activity [17]: Active | Activity [23]: Active | Activity [24]: Active | Activity [25]: Active | Activity [27]: Active
Compound: CN(C)c1ccc(-c2cc(=O)c3ccc(O)c(O)c3o2)cc1
Activity (Mus musculus [1]): Non-toxic | Activity (Mus musculus [3]): Active | Activity (Mus musculus [4]): Non-toxic | Activity (HEK293 [6]): Non-toxic | Activity (Mus musculus [7]): Non-toxic | Activity (Mus musculus [10]): inactive | Activity (Mus musculus [11]): Non-toxic | Activity (Mus musculus [14]): Active | Activity (Mus musculus [15]): Active | Activity (Mus musculus [18]): Active | Activity (HEK293 [19]): Non-toxic | Activity (Mus musculus [20]): Non-toxic | Activity (Mus musculus [21]): Non-toxic | Activity (Mus musculus [22]): Active | Activity (Mus musculus [26]): Active
